Experiment [1] can be described thus: Antiproliferative activity against human CMS cells after 72 hrs in presence of SAHA by MTT assay. It is filed as functional, cell-based. The gist of the method: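 AML cell lines grown in RPMI 1640 with 10% FBS (20% for MOLM-13), 2 mM L-glutamine and penicillin/streptomycin at 37 °C, 5% CO2. Ara-C-resistant HL-60 and CMK sublines came from stepwise cytarabine selection and were kept in 600 nM or 300 nM cytarabine respectively. Cells were treated 72 h. MTT 0.05 mg/mL, 3 h at 37 °C, DMSO solubilization, absorbance at 570 nm. IC50 given ± SEM.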

The test system of experiment [2] is U-937. The experiment can be described thus: Induction of cell death in p53 null human U937 cells assessed as combination index at 2 to 4 uM after 24 hrs in presence of SAHA by annexin V-FITC/PI staining based flow cytometry. Format: functional. The essentials: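 Cells given SAHA and PL alone or together at 1:1 ratio for 24 h, then Annexin V-FITC/PI staining and flow cytometry. Combination index computed from the % Annexin V+ data; CI < 1 synergistic, = 1 additive, > 1 antagonistic. Triplicates, three independent experiments.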
A general note: Flow cytometry measures light scatter and fluorescence of single cells or particles in a stream.

Experiment [3] concerns U-937. The experiment can be described thus: Induction of apoptosis in p53 null human U937 cells assessed as PARP-1 cleavage at 2 uM after 24 hrs in presence of SAHA by Western blot analysis. Format: functional, cell-based. The gist of the method:
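U937 cells exposed for 24 h. Lysates with protease/phosphatase inhibitors were separated by SDS-PAGE, transferred to PVDF and probed for PARP and cleaved caspase-3, with β-actin as loading control.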
For orientation: A western blot detects proteins with antibodies after separation by electrophoresis.

The next experiment relates to MV4-11. The experiment can be described thus: Antiproliferative activity against human MV4-11 cells after 72 hrs in presence of SAHA by MTT assay. Format: functional, cell-based. The settings on record: MV4-11, 72 h. Background: Formazan colour is commonly taken as a measure of viable cells.
The subject of experiment [4] is U-937. The experiment can be described thus: Effect on SAHA-induced DNA damage in p53 null human U937 cells assessed as decrease in Rad51 expression level by measuring ratio of Rad51 to beta-actin level at 2 uM after 24 hrs by Western blot analysis relative to control. Format: functional. The gist of the method:
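U937 cells treated 24 h, alone or PL+SAHA. Whole-cell lysates (protease/phosphatase inhibitors) immunoblotted for γH2AX, CHK1, RAD51, Bim and XIAP. Band densitometry normalised to β-actin, then expressed as fold change relative to the untreated control.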

Experiment [5] concerns the target T1, Protein deacetylase HDAC6 (Homo sapiens) (UniProt Q9UBN7).
T1 sequence (whole entry): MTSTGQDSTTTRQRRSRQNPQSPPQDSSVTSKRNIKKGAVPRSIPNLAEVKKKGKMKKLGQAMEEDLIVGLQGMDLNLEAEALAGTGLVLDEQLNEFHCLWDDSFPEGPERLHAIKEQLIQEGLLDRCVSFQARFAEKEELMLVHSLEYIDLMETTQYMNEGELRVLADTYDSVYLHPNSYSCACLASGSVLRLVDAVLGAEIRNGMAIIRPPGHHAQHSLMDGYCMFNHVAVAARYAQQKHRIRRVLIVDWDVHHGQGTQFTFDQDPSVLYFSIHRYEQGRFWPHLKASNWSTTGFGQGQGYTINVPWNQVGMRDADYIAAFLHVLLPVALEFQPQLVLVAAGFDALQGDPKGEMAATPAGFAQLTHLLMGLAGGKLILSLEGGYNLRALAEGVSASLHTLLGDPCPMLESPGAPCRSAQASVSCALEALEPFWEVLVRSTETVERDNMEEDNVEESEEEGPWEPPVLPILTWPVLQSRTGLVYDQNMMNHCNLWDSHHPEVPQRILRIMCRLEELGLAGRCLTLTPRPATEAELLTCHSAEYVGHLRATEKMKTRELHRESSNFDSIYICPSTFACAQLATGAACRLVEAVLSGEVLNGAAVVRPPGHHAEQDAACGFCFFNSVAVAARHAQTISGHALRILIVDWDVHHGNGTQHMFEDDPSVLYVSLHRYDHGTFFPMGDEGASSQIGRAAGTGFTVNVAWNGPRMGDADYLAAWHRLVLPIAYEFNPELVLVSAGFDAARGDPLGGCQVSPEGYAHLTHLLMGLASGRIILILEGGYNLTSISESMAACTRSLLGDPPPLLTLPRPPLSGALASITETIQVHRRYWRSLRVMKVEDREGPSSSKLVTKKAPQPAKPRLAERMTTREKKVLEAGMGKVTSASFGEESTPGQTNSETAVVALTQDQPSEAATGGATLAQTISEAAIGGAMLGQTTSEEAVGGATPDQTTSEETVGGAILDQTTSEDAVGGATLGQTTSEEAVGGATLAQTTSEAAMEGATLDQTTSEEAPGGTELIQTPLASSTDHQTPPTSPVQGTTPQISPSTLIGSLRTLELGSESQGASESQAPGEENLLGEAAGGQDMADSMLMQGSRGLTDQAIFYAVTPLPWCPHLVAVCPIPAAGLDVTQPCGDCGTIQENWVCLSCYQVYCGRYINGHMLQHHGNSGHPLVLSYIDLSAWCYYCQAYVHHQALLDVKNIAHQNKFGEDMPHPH
The experiment can be described thus: Effect on SAHA-induced HDAC6 inhibition in p53 null human U937 cells assessed as hyper acetylation of alpha tubulin at 1 uM after 4 hrs by Western blot analysis. It is filed as cell-based. The essentials: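 U937 cells treated at 1 μM for 4 h. Whole-cell lysates run on SDS-PAGE, transferred to PVDF and immunoblotted for acetyl-histone H4, histone H4, acetyl-α-tubulin and β-actin.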

For experiment [6], the system named is MOLM-13. The experiment can be described thus: Induction of apoptosis in human MOLM13 cells harboring wild type p53/FLT3-ITD mutant at 1 uM after 24 hrs by annexin V-FITC/PI staining based flow cytometry. It is filed as functional. The essentials: (§1)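 Cells treated 24 h, single agents or SAHA+PL at 1:1 (each drug at the stated concentration). Annexin V-FITC/PI kit staining, then flow cytometry, reported as % Annexin V+ cells. Three independent experiments in triplicate, with data from one representative experiment. DMSO <0.1% vehicle control.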

For experiment [7], the system named is U-937. The experiment can be described thus: Induction of apoptosis in p53 null human U937 cells at 2 uM after 24 hrs by annexin V-FITC/PI staining based flow cytometry. Format: functional. The essentials: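 Human U937 AML cells (p53 null) in RPMI 1640 with 10% FBS, 2 mM L-glutamine, penicillin/streptomycin, 37 °C, 5% CO2. Exposed 24 h to compound alone or with SAHA; vehicle DMSO < 0.1% v/v. Annexin V-FITC/PI staining and flow cytometry, reported as % Annexin V+ cells. Three independent experiments in triplicate; one representative shown. EC50 taken as concentration giving 50% Annexin V+ cells versus vehicle.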

In experiment [8] the test system is U-937. The experiment can be described thus: Cytotoxicity against p53 null human U937 cells assessed as decrease in cell viability at 0.5 to 5 uM after 24 hrs by MTT assay. Format: functional, cell-based. The essentials: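 MCF-10A (DMEM/F12, 5% horse serum, hydrocortisone, cholera toxin, insulin, EGF) and U937 (RPMI 1640, 10% FBS) were exposed to 0.5–5 μM, alone or PL+SAHA 1:1, for 24 h. MTT 0.05 mg/mL, 3 h at 37 °C, DMSO solubilization, A570. Viability given as mean ± SD of four to six independent experiments. DMSO <0.1% vehicle control.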

For experiment [9], the system named is MOLM-13. The experiment can be described thus: Induction of apoptosis in human MOLM13 cells harboring wild type p53/FLT3-ITD mutant at 4 uM after 24 hrs by annexin V-FITC/PI staining based flow cytometry. Format: functional. The essentials:
as §1

The source made the active and inactive calls. The calls are words filed in the database; no cut-off is given here.

Consider `COc1cc(/C=C/C(=O)N2CCC=CC2=O)cc(OC)c1OC` [PIPLARTINE], for which the IC50 in [1] stood at 1040 nM; with MV4-11, 289 nM. For the same compound, the CI with U-937 [2] was below 0.9. For the same compound, in the experiment on U-937 [3], the outcome was Active. In the experiment with U-937 [4], the Ratio worked out at 0.9. The outcome in [5] was inactive.
For the compound `COc1cc(/C=C/C(=O)N2CCC=CC2=O)cc(OC)c1OCCCCCCC(=O)NO`, the figures for the Activity in the experiment with MOLM-13 [6], in the experiment on U-937 [7] and in the experiment with MOLM-13 [9] were 24.6%, 56.9% and 80.3%, respectively. In addition, the result in the experiment with U-937 [8] was Active.

One may read the IC50 as the concentration needed to halve the response being measured.

The values are drawn from ChEMBL document CHEMBL4000155, “Synthesis and Antileukemic Activities of Piperlongumine and HDAC Inhibitor Hybrids against Acute Myeloid Leukemia Cells” (J Med Chem, 2016).
